test: Toxicity liver stage against HepG2, at 10uM; type: cell-based; set-up: test concentration 10 uM, cell line HepG2-A16-CD81EGFP; conditions: human, HepG2-A16-CD81EGFP cells; read-out: INHIBITION
Summary of the method: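 Uninfected HepG2-A16-CD81EGFP cells, 3 × 10^3 per well, 1536-well, plated on prespotted compound at 10 μM final, parasite-free screening media added to match infected plates; puromycin 10 μM positive, DMSO 0.5% negative; run in parallel with 48 h PbLuc assay at 37 °C, 5% CO2; viability by CellTiter-Glo luminescence, normalized to controls.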

Row | Compound | cytotoxicity at 10 µM
1 | CCOCCCNC(=O)C1(C)CCC(=O)N1Cc1ccccc1F (centres undefined) | -5.57%
2 | CCN(CC)CCNC(=O)CCc1c(C)nn(-c2cccc(Cl)c2)c1C | -5.34%
3 | CC(C)CC(=O)N1CC(=O)N(Cc2ccco2)CC(O)C1 (centres undefined) | -8.23%
4 | COc1c(C(N)=O)cn(C)c1-c1nc2cc(NC(C)=O)ccc2n1C | -46.5%
5 | CN1C(=O)COc2ccc(C(=O)Cn3cnc4ccsc4c3=O)cc21 | 8.69%
6 | Cc1nn(C)cc1C1CC(=O)Nc2c1cnn2C(C)C (centres undefined) | -4.31%
7 | COC(=O)CCNC(=O)c1cc(-c2ccc(OC)cc2)nn1C | 4.75%
8 | Cc1nn(CCNS(=O)(=O)c2ccccc2)c(C)c1Cl | -5.26%
9 | CC(C)n1cc(C(=O)NCCN(C)C)c2n[nH]c(=O)c-2c1 | 9.06%
10 | CN1CCN(CC2CC2)C(=O)C12CCN(c1nccs1)CC2 | -6.01%
11 | CN1Cc2ccccc2CC2(CCN(c3ncccn3)CC2)C1=O | -7.42%
12 | CN1CCN(Cc2ccco2)Cc2cccnc21 | 2.04%
13 | COC[C@@]12CCO[C@@H]1CCN(C(=O)Cc1ccc(C)cc1)C2 | 1.47%
14 | Oc1nnc(-c2cccs2)c2sc(N3CCCC3)nc12 | -2.73%
15 | Cc1nn(C)c2c(=O)n(Cc3ccc(Cl)cc3)nnc12 | -3.02%
16 | CCn1nc(C)c2nc(C(C)C)nc(NCC(=O)N3CCOCC3)c21 | 3.07%
17 | CC(C)CC(=O)N1CCC(Nc2nc(O)cc(-c3ccsc3)n2)CC1 | 11.3%
18 | CCc1nccn1-c1nccnc1C1CCCN(C(=O)COC)C1 (centres undefined) | -21.5%
19 | O=C(N[C@@H]1CCC[C@@H](N2CCCC2)[C@@H]1O)c1cc2ccccc2[nH]1 | -16.2%
20 | Cc1ccnc(C2CCN(C(=O)c3cnn(C)c3)C2)n1 (centres undefined) | -15%
21 | O=C(c1ccncc1)N1CCC(c2nc(O)cc(-c3ccncc3)n2)C1 (centres undefined) | 0.873%
22 | CC(=O)N1CCCC(c2cnc(-c3c(C)nn(C)c3C)cn2)C1 (centres undefined) | 1.95%
23 | CN(C)c1cncc(C2CCN(C(=O)CO)CC2)n1 | -1.37%
24 | O=C(c1ccc(Cl)cc1)N1CCC(N2CCCOC2=O)CC1 | 11.1%
25 | CN1CC(=O)N(C2CCCNC2)Cc2c(NC3CCC3)ncnc21 (centres undefined) | 3.96%
26 | O=C(Nc1c(N2CCCC2)cccc1N1CCCC1)c1cnccn1 | -50.9%
27 | CC(C)c1nc2n(n1)CC(Nc1ncnc3c1CCC3)CC2 (centres undefined) | -49.1%

Row | Compound | cytotoxicity at 10 µM
28 | CC(C#N)CN(C)Cc1cc(Cl)cc2cccnc12 (centres undefined) | -48.5%
29 | CC(C)(C)c1cc(NC(=O)CNC2CCc3ncnn3C2)on1 (centres undefined) | 9.03%
30 | Cc1cc(S(C)(=O)=O)c(C)c(S(=O)(=O)NCC2CCCO2)c1 (centres undefined) | -8.02%
31 | Cc1nc(CNC(=O)NCCC2=CCCC2)oc1C | -1.18%
32 | Cc1ccc(S(=O)(=O)CCC(=O)N(C)Cc2cnn(C)c2)cc1 | -2.9%
33 | CC(C)c1ccc2c(c1)CCCN2C(=O)CN(C)S(C)(=O)=O | 3.78%
34 | O=C(Nc1ccc(Cl)cn1)C1CCN(CCc2ccccn2)CC1 | -6.55%
35 | O=C(Nc1ccc(Cl)cn1)C1CCCN(CCc2ccccn2)C1 (centres undefined) | 7.33%
36 | NC(=O)C1CCN(c2cncc(-n3cccn3)n2)CC1 | 12.5%
37 | CC(C)OCCC(=O)NCCc1csc(N2CCCC2)n1 | -12.9%
38 | Cc1cccc(C(=O)NCCNCC2CNc3ccnn3C2)c1 (centres undefined) | -0.00278%
39 | CNC(=O)NC(C)c1nc(-c2ccc(Br)cc2)no1 (centres undefined) | 7.71%
40 | CC(C)C1CN(C(=O)c2ccsc2)CCS1 (centres undefined) | 2.46%
41 | N#Cc1cccc(CNc2cc(CO)ccc2Cl)c1 | 11.5%
42 | CN(C)C(=O)Cc1nc(CN2CCCC2Cn2cccn2)cs1 (centres undefined) | 4.79%
43 | CCNC(=O)CN1CCN(c2cc(C)nc(-c3ccncc3)n2)CC1 | 5.63%
44 | Cc1csc(CNCC(C)c2nc3ccccc3o2)n1 (centres undefined) | -15.6%
45 | COCCNS(=O)(=O)c1ccc(CNc2ncccc2C#N)cc1 | 6.47%
46 | CC(=O)c1ccc(C(=O)N2CCCCC2c2nc[nH]n2)cc1 (centres undefined) | -5.3%
47 | CCc1n[nH]c(=O)c(C(=O)N2CCOC3(CCCC3)C2)c1CC | 13.3%
48 | COc1ccccc1NC(=O)NC1(c2noc(CN(C)C)n2)CCCC1 | -5.22%
49 | Cc1ccccc1C(C)CC(=O)N1CC[C@H](O)C1 (some centres undefined) | -49.7%
50 | CN(C)C1CCN(C(=O)CCc2cc(Br)cs2)CC1 | -18%
51 | CC(=O)N1CCC(NC(=O)c2ccc3c(c2O)OC(C)(C)C3)CC1 | 0.519%
52 | CCc1nc(CNCC2(C(N)=O)CCOCC2)cs1 | -3.97%
53 | COCC1COCCC12CCN(S(=O)(=O)c1ccccc1C)CC2 (centres undefined) | -5.42%
54 | CCS(=O)(=O)N1C[C@@H](c2ccccc2)[C@@]2(CCNC2=O)C1 | -108%
